ChEMBL document CHEMBL3994627, “Positional isomers of bispyridine benzene derivatives induce efficacy changes on mGlu5 negative allosteric modulation” (Eur J Med Chem, 2017)

Columns and labels:
[1] = molecular target: Metabotropic glutamate receptor 5 (Homo sapiens, UniProt P41594); assay: Negative allosteric modulation of mGlu5 receptor (unknown origin)
[2] = molecular target: Metabotropic glutamate receptor 5 (Rattus norvegicus) (UniProt P31424); assay: Ratio of IC50 for negative allosteric modulation of rat N-terminal HA-tagged mGlu5 receptor expressed in HEK293 cells under dark condition to IC50 for negative allosteric modulation of rat N-terminal HA-tagged mGlu5 receptor expressed in HEK293 cells under violet light illumination; assay type: cell-based
In short: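 HEK293 cells expressing rat HA-mGlu5 and EAAC1 were stimulated with 100 nM quisqualate plus compound for 30 min at 37°C. Part of each plate was kept dark under foil; the rest was lit continuously at 380 nm from an LED plate. After a single wash, IP was measured by HTRF. Value is IC50 (dark) divided by IC50 (violet). Curves used ≥3 independent replicates.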

[3] = molecular target: Metabotropic glutamate receptor 5 (Rattus norvegicus, UniProt P31424); assay: (§1) Negative allosteric modulation of rat N-terminal HA-tagged mGlu5 receptor expressed in HEK293 cells co-expressing N-terminal HA-tagged EAAC1 assessed as inhibition of quisqualate-induced inositol phosphate accumulation after 30 mins by HTRF assay; assay type: functional, cell-based
In short: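 Rat mGlu5 (N-terminal HA tag) and EAAC1 were co-transfected into HEK293 cells by electroporation and seeded at 1.5 × 10^5 cells/well. Medium was changed to glutamate-free DMEM at least 4 h before the run. Next day, cells got 100 nM quisqualate plus compound for 30 min at 37°C, 5% CO2, then were washed once. IP accumulation was read by IP-One HTRF. Dose-response used ≥3 independent replicates.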

[4] = molecular target: Metabotropic glutamate receptor 5 (Rattus norvegicus) (UniProt P31424); assay: as §1, with “accumulation by measuring difference in efficacy between dark condition and violet light illumination” for “accumulation”; assay type: functional, cell-based; parameters: scale not given: the % may be the effect or the level left
In short: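 Quisqualate (100 nM) and compound were applied for 30 min at 37°C to HEK293 cells expressing rat HA-mGlu5 and EAAC1. Wells sat over an LED plate 2–3 cm away: foil-covered wells stayed dark, the rest got continuous 380 nm light. Cells were washed once before lysis, then IP-One HTRF was read. Value is the efficacy difference (%), dark minus violet.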

[5] = molecular target: Metabotropic glutamate receptor 5 (Rattus norvegicus) (UniProt P31424); assay: Negative allosteric modulation of rat N-terminal HA-tagged mGlu5 receptor expressed in HEK293 cells co-expressing N-terminal HA-tagged EAAC1 assessed as inhibition of quisqualate-induced inositol phosphate accumulation after 30 mins by HTRF assay relative to fenobam; assay type: functional, cell-based
In short: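 Dose-response was run in HEK293 cells expressing rat HA-mGlu5 and EAAC1, under 100 nM quisqualate with compound for 30 min at 37°C, in dark conditions. IP-One HTRF read-out. Efficacy was taken from the bottom of the dose-response curve and normalised between 0% and 100% of the fenobam response.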

Chain of Metabotropic glutamate receptor 5 (Rattus norvegicus) (P31424 21-1203 limits assumed): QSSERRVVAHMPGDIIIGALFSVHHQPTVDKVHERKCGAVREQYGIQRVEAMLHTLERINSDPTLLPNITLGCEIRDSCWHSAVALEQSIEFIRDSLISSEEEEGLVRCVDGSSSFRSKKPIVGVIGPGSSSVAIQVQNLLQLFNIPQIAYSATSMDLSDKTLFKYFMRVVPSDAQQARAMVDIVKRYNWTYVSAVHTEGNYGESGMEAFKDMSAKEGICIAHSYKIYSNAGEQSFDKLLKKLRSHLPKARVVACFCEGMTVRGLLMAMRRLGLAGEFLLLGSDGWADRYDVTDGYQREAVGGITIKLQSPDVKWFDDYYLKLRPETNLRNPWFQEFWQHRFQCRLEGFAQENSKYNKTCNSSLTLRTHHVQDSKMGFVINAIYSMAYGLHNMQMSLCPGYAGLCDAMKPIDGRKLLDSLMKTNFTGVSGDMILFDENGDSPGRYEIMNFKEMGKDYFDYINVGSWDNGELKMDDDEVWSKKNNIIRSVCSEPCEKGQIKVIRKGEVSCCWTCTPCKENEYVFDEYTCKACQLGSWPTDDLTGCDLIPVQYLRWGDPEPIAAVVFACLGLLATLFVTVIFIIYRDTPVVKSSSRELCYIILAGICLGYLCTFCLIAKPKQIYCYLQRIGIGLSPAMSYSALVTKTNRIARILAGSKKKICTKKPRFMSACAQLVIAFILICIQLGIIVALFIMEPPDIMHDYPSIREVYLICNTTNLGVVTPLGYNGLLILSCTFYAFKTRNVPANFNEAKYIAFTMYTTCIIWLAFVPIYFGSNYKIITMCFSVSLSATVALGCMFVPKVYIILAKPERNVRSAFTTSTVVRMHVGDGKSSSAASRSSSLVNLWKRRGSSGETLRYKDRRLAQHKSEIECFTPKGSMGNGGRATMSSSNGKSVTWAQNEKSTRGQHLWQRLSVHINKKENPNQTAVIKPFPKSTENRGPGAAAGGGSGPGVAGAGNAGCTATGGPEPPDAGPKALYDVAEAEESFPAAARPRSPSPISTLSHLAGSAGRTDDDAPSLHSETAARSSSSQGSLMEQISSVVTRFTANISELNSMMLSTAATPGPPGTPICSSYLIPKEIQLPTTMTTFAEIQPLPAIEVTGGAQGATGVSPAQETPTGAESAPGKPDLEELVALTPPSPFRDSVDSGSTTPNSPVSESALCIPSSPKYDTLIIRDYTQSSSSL
Chain of Metabotropic glutamate receptor 5 (Rattus norvegicus, UniProt P31424) (P31424 whole entry): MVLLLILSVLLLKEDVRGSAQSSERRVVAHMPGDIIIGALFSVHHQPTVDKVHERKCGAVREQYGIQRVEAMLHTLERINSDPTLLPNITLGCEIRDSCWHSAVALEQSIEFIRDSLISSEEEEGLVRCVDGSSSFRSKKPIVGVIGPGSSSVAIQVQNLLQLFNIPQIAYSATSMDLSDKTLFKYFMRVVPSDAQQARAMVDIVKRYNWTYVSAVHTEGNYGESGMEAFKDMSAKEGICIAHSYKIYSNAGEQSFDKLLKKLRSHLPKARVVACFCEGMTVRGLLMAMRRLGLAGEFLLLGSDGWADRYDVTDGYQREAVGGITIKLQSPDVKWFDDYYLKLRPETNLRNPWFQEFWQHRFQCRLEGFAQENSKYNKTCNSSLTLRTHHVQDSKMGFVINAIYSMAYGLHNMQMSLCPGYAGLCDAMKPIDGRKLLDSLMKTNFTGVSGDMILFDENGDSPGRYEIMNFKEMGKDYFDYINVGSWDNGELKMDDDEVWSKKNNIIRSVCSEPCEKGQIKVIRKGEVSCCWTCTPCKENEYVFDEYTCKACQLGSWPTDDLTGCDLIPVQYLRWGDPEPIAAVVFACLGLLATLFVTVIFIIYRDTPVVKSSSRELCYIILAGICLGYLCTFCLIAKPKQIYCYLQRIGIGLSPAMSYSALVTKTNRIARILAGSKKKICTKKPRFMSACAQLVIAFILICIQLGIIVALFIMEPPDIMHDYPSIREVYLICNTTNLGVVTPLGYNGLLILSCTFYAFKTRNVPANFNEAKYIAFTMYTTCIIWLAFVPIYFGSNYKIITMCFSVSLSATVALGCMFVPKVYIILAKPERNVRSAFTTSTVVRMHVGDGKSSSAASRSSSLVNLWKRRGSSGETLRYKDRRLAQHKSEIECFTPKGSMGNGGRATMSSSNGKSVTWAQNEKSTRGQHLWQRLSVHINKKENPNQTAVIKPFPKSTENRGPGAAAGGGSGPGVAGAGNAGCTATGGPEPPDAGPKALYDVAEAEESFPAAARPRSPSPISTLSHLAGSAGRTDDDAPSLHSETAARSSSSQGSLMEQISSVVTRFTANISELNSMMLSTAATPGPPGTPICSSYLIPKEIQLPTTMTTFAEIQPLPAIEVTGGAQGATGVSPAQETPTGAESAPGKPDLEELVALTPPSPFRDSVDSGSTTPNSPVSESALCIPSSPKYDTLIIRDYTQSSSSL
Chain of Metabotropic glutamate receptor 5 (Homo sapiens, UniProt P41594) (P41594 whole entry): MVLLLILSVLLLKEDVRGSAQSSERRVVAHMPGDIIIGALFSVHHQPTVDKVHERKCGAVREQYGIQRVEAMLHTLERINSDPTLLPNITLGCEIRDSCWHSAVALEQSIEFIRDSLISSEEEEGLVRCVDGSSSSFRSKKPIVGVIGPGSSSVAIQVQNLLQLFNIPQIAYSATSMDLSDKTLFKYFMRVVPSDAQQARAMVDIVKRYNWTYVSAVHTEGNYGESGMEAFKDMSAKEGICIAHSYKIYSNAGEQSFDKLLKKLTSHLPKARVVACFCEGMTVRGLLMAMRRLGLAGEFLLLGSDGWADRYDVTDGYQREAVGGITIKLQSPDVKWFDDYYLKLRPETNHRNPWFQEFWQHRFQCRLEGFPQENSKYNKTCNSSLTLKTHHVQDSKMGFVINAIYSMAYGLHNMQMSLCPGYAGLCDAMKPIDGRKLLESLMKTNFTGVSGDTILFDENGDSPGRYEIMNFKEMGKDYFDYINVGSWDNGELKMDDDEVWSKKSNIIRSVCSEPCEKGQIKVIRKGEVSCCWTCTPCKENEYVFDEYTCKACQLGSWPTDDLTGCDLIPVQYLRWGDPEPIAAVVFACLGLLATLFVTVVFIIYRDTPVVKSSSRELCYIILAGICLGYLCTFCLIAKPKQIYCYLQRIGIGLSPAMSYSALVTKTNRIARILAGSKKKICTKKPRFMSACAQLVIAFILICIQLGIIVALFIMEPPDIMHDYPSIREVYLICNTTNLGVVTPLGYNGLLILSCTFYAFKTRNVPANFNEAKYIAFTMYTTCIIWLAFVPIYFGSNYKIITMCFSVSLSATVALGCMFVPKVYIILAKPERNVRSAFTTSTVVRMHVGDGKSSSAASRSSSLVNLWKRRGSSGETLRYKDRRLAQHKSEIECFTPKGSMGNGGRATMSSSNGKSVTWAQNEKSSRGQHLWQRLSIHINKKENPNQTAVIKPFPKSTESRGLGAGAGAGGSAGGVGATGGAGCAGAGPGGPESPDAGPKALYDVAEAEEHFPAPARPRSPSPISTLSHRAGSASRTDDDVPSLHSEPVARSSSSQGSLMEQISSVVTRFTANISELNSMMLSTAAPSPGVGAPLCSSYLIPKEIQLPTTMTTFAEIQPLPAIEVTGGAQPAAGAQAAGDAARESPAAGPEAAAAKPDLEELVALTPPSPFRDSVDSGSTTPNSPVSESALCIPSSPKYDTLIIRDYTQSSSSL

| SMILES | IC50 [1] [nM] | Ratio IC50 [2] | IC50 [3] [nM] | Activity [4] [%] | Efficacy [5] [%] |
| --- | --- | --- | --- | --- | --- |
| Cc1cc(C)c(N)c(C#Cc2cccc(F)c2)n1 [RASEGLURANT] | 17 |  |  |  |  |
| c1ccc(/N=N/c2cccc(/N=N/c3ccccn3)c2)nc1 |  | 2.2 | 4920 | 15 | 114 |
| C(#Cc1ccccn1)c1cccc(C#Cc2ccccn2)c1 |  |  | 430 |  | 114 |
| C(#Cc1ccccn1)c1ccc(/N=N\c2ccccn2)cc1 |  | 2.9 | 3090 | 15 | 35 |
| c1ccc(/N=N/c2ccc(/N=N/c3ccccn3)cc2)nc1 |  | 1.2 | 6130 | -1 | 19 |
| C(#Cc1ccccn1)c1ccc(C#Cc2ccccn2)cc1 |  |  | 1210 |  | 42 |
| C(#Cc1ccccn1)c1cccc(/N=N/c2ccccn2)c1 |  | 1.3 | 960 | 9 | 115 |
